Measurements from different studies.
Compare with care: the assays were run in different laboratories.
Effect on: metabolic stability
Species: human

Structure (SMILES)	test system	setting	half-life [min]
CC(C)NCC(O)COc1cccc2ccccc12 (racemic)	liver microsomes	2 µM, pH 7.4	68.2
Cc1[nH]c(C)c(S(=O)(=O)Nc2ccc(C(F)(F)F)c(Cl)c2)c1C(=O)N1CCC(F)(F)C1	liver microsomes		10.2
COc1cc(-c2cc(C(C)=O)n3ccccc23)c(OC)cc1Cn1ccnc1	liver microsomes	pH 7.4	> 120
O=C1CCC(N2Cc3cc(C4CCN(Cc5ccccc5)CC4)ccc3C2=O)C(=O)N1 (stereo not drawn)	liver microsomes	1 µM	> 60
O=c1c2cc(Cl)ccc2[nH]c(=S)n1Cc1cccnc1	liver microsomes	1 µM, pH 7.4	> 186
CCCCN(CCCC)CCCOc1ccc2c(=O)c3c([nH]c2c1)CCCC3	liver microsomes	1 µM, pH 7.4	15.1
OCc1ccc(-c2nn(Cc3ccccc3)c3ccccc23)o1	liver microsomes		7
O=c1c2ccccc2[nH]c2cc(Oc3ccc(OC(F)(F)F)cc3)ccc12	liver microsomes	1 µM, pH 7.4	> 60
O=C(N1CCCCC1)C12CC(c3ccccc3)(C1)C2	liver microsomes	2 µM, pH 7.4	70.2
Cc1ncsc1-c1ccc([C@H](CC(=O)N2CC3(C2)CN(c2ccc(C#Cc4ccc(C(=O)N5CCC(n6cc(-c7ccc8c(c7)CCN8C(=O)Cc7cccc(OC(F)(F)F)c7)c7c(N)ncnc76)CC5)cc4)cn2)C3)NC(=O)[C@@H]2C[C@@H](O)CN2C(=O)[C@@H](NC(=O)C2(F)CC2)C(C)(C)C)cc1	hepatocytes	1 µM	> 120
CC(C)C(=O)OCc1cc2[nH]c(=S)n(Cc3cccnc3)c(=O)c2cc1Cl	liver microsomes	1 µM, pH 7.4	< 5
C=CCn1c(=O)c2cnc(Nc3ccc(N4CCN(C)CC4)cc3)nc2n1-c1ccc2c(n1)[C@@](O)(CC)CC2	hepatocytes		93
O=c1c2c([nH]c3cc(Oc4ccc(OC(F)(F)F)cc4)ccc13)CCCC2	liver microsomes	1 µM, pH 7.4	26.8
c1ccc(Oc2ccc(Nc3c4c(nc5ccccc35)CCC4)cc2)cc1	liver microsomes	0.5 µM	57
O=c1c2ccc(Oc3ccccc3OC(F)(F)F)cc2[nH]c2cc(Cl)cc(F)c12	liver microsomes	1 µM, pH 7.4	> 60
Nc1nnc(-c2ccccc2O)cc1N1CCN(Cc2ccc(N3CCN(CCOc4cccc5c4C(=O)N(C4CCC(=O)NC4=O)C5=O)CC3)c(F)c2)CC1 (stereo not drawn)	liver microsomes	1 mM	35
O=c1c2c([nH]c3ccc(F)c(Oc4ccc(OC(F)(F)F)cc4)c13)CCCC2	liver microsomes	1 µM, pH 7.4	14.9
Cc1ccc(OCC(=O)N[C@@H](Cc2c[nH]c3ccccc23)C(=O)OC(C)C)cc1	liver microsomes	20 mM	352
CN1CCC(Oc2ccc3c(=O)c4c(F)cc(Cl)cc4[nH]c3c2)CC1	liver microsomes	1 µM, pH 7.4	55.7
Cc1ccc2[nH]c(=S)n(Cc3cccnc3)c(=O)c2c1	liver microsomes	1 µM, pH 7.4	10.6
O=c1c2c([nH]c3cc(Nc4ccc(OC(F)(F)F)cc4)ccc13)CCCC2	liver microsomes	1 µM, pH 7.4	20.7
O=c1c2cc(Cl)ncc2[nH]c(=S)n1Cc1cccnc1	liver microsomes	1 µM, pH 7.4	> 186
Cc1c(C)n(Cc2cccc(OC(C)(C)C(=O)O)c2)c2ccc(C(=O)N[C@@H](C)c3ccc(C(C)(C)C)cc3)cc12	liver microsomes		> 60
NC(=NCCC[C@@H](C(=O)NCc1ccccc1)n1cc(-c2ccc(-c3ccccc3)cc2)nn1)c1ccc([N+](=O)[O-])o1	liver microsomes		29
O=C(O)Cc1ccccc1Nc1c(Cl)cccc1Cl	liver microsomes	1 µM	12
O=c1c2c([nH]c3ccc(Oc4ccc(OC(F)(F)F)cc4)cc13)CCCC2	liver microsomes	1 µM, pH 7.4	25.1
Cc1cc2c(C(=O)O)cccc2n1-c1nc2c(c(NCc3ccccc3)n1)CCCN2	liver microsomes	1 µM, pH 7.4	> 120
